Experimental data: ChEMBL document CHEMBL1126728, “Synthesis and biochemical evaluation of the CBI-PDE-I-dimer, a benzannelated analog of (+)-CC-1065 that also produces delayed toxicity in mice” (J Med Chem, 1993)

Columns and labels:
Mus musculus [1] = test: in vivo percent increase in lifespan (ILS) at the optimum dose in L1210 cells; assay type: functional
In short: (§1)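 L1210 leukemia, passaged in syngeneic DBA/2 female mice, was implanted i.p. at 10^6 cells/mouse on day 0; one i.v. dose on day 1 (2% DMA/10% Emulphor EL-620P/88% water); 6 mice per group; dose-response run. Optimal dose = greatest efficacy with ≤15% drug-related deaths. %ILS = (median survival treated/median survival vehicle control − 1) × 100, counting long-term survivors.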

Mus musculus [2] = test: Optimum antitumor dose (OD) against L1210 mouse leukemia cells implanted intraperitoneally in CD2F1 mice; assay type: functional
In short: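 L1210 cells passaged in DBA/2 female mice, implanted ip (10^6 cells/mouse) in CD2F1 mice, 6 per group, on day 0. Single iv dose 24 h later (day 1) in 2% DMA, 10% Emulphor EL-620P, 88% sterile water; dose response run. Optimum dose (µg/kg) is the dose giving greatest ILS (median survival) with ≤15% drug-related deaths.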

Mus musculus [3] = test: Median day of death (MDD) in normal (Non tumor bearing) mice treated with a single i.v. dose at 200 ug/kg; assay type: functional
In short: (§2)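 Non-tumor-bearing mice got one intravenous injection in a vehicle of 2% DMA, 10% Emulphor EL-620P and 88% sterile water. Survival was followed for 90 days, which ended the experiment. Six mice per dose group; the value is the median day of death. Deaths after more than 28 days counted as delayed.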

L1210 [4] = test: In vitro cytotoxicity against mouse leukemia L1210 cells was determined; assay type: functional, cell-based
In short: (§3)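 L1210 mouse leukemia cells in RPMI 1634 supplemented with 5% fetal calf serum, 0.075% sodium bicarbonate, penicillin and streptomycin. Drug added to cultures at about 5 × 10^3 cells/mL, incubated 3 days at 37 °C. Cell number counted with a Coulter counter; IC50 in nM, run side by side with the corresponding CPI analog.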

Mus musculus [5] = test: Optimum antitumor dose (OD) against L1210 mouse leukemia cells implanted intraperitoneally in CD2F1 mice (Highest dose tested); assay type: functional; in short: as §1
Mus musculus [6] = test: Median day of death (MDD) in normal (Non tumor bearing) mice treated with a single i.v. dose at 400 ug/kg; assay type: functional; in short: as §2
Mus musculus [7] = test: Median day of death (MDD) in normal (Non tumor bearing) mice treated with a single i.v. dose at 100 ug/kg; assay type: functional; in short: as §2
Mus musculus [8] = test: Median day of death (MDD) in normal (Non tumor bearing) mice treated with a single i.v. dose at 25 ug/kg; assay type: functional; in short: as §2
Mus musculus [9] = test: Median day of death (MDD) in normal (Non tumor bearing) mice treated with a single i.v. dose at 50 ug/kg; assay type: functional; in short: as §2
L1210 [10] = test: In vitro cytotoxicity against mouse leukemia L1210 cells; assay type: functional, cell-based; in short: as §3

Cc1c[nH]c2c1[C@@]13CC1CN(C(=O)c1cc4cc(NC(=O)c5cc6ccccc6[nH]5)ccc4[nH]1)C3=CC2=O (some centres not stated)
ILS (Mus musculus [1]): 83%
OD (Mus musculus [2]): 0.1 mg/kg
MDD (Mus musculus [3]): 3

O=C1C=C2N(C(=O)c3cc4ccccc4[nH]3)CC3C[C@]23c2ccccc21 (single isomer, unassigned; (-))
IC50 (L1210 [4]): 12 nM

CC(=O)N1CC2C[C@@]23C1=CC(=O)c1ccccc13 (single isomer, unassigned; (+))
IC50 (L1210 [4]): 5 nM

O=C(Nc1ccc2[nH]c(C(=O)N3CC4C[C@]45C3=CC(=O)c3ccccc35)cc2c1)c1cc2ccccc2[nH]1 (single isomer, unassigned; (-))
IC50 (L1210 [4]): 0.3 nM
ILS (Mus musculus [1]): 50%
OD (Mus musculus [5]): 1.6 mg/kg

COc1c(O)c2c(c3cc(C(=O)N4CCc5c4c(O)c(OC)c4[nH]c(C(=O)N6CC7C[C@]78C6=CC(=O)c6ccccc68)cc54)[nH]c13)CCN2C(N)=O (single isomer, unassigned; (-))
IC50 (L1210 [4]): 0.01 nM
ILS (Mus musculus [1]): 6%
OD (Mus musculus [2]): 0.2 mg/kg
MDD (Mus musculus [6]): 5

CC(=O)N1CC2C[C@]23C1=CC(=O)c1ccccc13 (single isomer, unassigned; (-))
IC50 (L1210 [4]): 70 nM

O=C1C=C2N(C(=O)c3cc4ccccc4[nH]3)CC3C[C@@]23c2ccccc21 (single isomer, unassigned; (+))
IC50 (L1210 [4]): 0.1 nM
ILS (Mus musculus [1]): 50%
OD (Mus musculus [2]): 0.8 mg/kg

COc1c(O)c2c(c3cc(C(=O)N4CCc5c4c(O)c(OC)c4[nH]c(C(=O)N6CC7C[C@@]78C6=CC(=O)c6ccccc68)cc54)[nH]c13)CCN2C(N)=O (some centres not stated)
IC50 (L1210 [4]): 0.02 nM
ILS (Mus musculus [1]): 28%
OD (Mus musculus [2]): 0.2 mg/kg
MDD (Mus musculus [7]): 41
MDD (Mus musculus [3]): 38
MDD (Mus musculus [8]): 48
MDD (Mus musculus [6]): 5
MDD (Mus musculus [9]): 42

OC1=CC2=NCC3C[C@@]23c2ccccc21 (some centres not stated)
IC50 (L1210 [4]): 230 nM

OC1=CC2=NCC3C[C@]23c2ccccc21 (some centres not stated)
IC50 (L1210 [10]): 6600 nM

O=C(Nc1ccc2[nH]c(C(=O)N3CC4C[C@@]45C3=CC(=O)c3ccccc35)cc2c1)c1cc2ccccc2[nH]1 (single isomer, unassigned; (+))
IC50 (L1210 [4]): 0.006 nM
ILS (Mus musculus [1]): 67%
OD (Mus musculus [2]): 0.1 mg/kg
MDD (Mus musculus [3]): 7

COc1c(O)c2c(c3cc(C(=O)N4CCc5c4c(O)c(OC)c4[nH]c(C(=O)N6C[C@H]7C[C@@]78C6=CC(=O)c6[nH]cc(C)c68)cc54)[nH]c13)CCN2C(N)=O [(+)-CC-1065]
MDD (Mus musculus [8]): 42
MDD (Mus musculus [9]): 41
